Experimental data as given in ChEMBL document CHEMBL2086300, “Synthesis and biological evaluation of imidazo[4,5-b]pyridine and 4-heteroaryl-pyrimidine derivatives as anti-cancer agents” (Eur J Med Chem, 2012).
The source made the active and inactive calls. No cut-off for these calls is given here.

Columns and labels:
HCT-116 [1] = experiment: Antiproliferative activity against human HCT116 cells after 72 hrs by MTT assay; assay type: functional; conditions: HCT-116, 72 h
Summary of the method: (§1)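 HCT-116 and MCF-7 cells kept in RPMI-1640 plus 10% FBS. Cells exposed to compound for 72 h and read by MTT. GI50 obtained by non-linear regression.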

[2] = molecular target: Cyclin-dependent kinase 7/ cyclin H (Homo sapiens, UniProt P50613); experiment: Inhibition of CDK7/cyclin-H by radiometric assay; assay type: protein-complex assay
Chain of Cyclin-dependent kinase 7/ cyclin H (P51946 whole entry): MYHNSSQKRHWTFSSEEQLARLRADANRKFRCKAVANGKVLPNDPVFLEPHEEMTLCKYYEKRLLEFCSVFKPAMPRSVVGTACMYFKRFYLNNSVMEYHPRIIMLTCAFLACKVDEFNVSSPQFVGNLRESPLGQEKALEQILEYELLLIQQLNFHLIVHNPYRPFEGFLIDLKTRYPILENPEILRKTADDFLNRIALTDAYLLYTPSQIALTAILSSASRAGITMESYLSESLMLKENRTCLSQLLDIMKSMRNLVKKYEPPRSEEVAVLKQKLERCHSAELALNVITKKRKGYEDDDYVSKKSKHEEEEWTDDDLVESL
Chain of Cyclin-dependent kinase 7/ cyclin H (P50613 whole entry): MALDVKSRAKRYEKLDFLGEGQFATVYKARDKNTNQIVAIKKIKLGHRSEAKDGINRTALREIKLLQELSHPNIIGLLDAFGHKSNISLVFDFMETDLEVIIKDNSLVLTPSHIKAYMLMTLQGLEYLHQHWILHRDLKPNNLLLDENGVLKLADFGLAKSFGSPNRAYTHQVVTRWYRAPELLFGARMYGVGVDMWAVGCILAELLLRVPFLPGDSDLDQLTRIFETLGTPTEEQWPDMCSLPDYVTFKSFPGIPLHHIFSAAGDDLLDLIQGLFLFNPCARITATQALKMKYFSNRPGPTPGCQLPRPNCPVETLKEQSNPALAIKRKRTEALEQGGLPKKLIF
Summary of the method: (§2)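 Radiometric kinase assay run as an outsourced profiling service. IC50 taken from 10-point dose-response curves. Apparent Ki calculated from IC50 and the kinase-specific Km(ATP). Data are means of two replicates.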

MCF7 = experiment: Antiproliferative activity against human MCF7 cells after 72 hrs by MTT assay; assay type: functional; conditions: MCF7, 72 h; summary of the method: as §1
[3] = molecular target: Cyclin-dependent kinase 1/cyclin B1 (Homo sapiens, UniProt P06493); experiment: Inhibition of CDK1/cyclin B by radiometric assay; assay type: protein-complex assay; summary of the method: as §2
Chain of Cyclin-dependent kinase 1/cyclin B1 (P06493 whole entry): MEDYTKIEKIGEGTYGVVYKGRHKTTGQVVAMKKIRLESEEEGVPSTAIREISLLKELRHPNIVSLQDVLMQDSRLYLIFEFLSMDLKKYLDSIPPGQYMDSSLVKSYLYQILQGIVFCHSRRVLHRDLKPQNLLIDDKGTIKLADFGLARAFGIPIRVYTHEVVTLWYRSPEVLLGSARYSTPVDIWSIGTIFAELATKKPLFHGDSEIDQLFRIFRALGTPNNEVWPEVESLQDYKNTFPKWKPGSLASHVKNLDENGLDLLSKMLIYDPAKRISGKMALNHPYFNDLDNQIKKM
Chain of Cyclin-dependent kinase 1/cyclin B1 (P14635 whole entry, further chain): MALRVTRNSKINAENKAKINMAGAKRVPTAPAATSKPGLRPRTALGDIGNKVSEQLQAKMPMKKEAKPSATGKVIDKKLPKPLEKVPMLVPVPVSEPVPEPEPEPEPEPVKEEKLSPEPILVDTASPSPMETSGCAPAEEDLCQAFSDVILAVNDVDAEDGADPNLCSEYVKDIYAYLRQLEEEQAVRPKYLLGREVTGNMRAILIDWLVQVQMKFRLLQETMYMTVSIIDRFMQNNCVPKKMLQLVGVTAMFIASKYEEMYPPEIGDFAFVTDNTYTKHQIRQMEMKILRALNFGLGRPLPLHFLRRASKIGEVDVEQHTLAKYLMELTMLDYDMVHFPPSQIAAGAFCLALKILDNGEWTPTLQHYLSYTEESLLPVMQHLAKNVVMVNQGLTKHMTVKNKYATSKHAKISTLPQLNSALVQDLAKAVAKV

CDK9/cyclin T1 = CDK9/cyclin T1 (Homo sapiens, UniProt P50750); experiment: Inhibition of CDK9/cyclin-T1 by radiometric assay; assay type: protein-complex assay; summary of the method: as §2
Chain of CDK9/cyclin T1 (O60563 whole entry): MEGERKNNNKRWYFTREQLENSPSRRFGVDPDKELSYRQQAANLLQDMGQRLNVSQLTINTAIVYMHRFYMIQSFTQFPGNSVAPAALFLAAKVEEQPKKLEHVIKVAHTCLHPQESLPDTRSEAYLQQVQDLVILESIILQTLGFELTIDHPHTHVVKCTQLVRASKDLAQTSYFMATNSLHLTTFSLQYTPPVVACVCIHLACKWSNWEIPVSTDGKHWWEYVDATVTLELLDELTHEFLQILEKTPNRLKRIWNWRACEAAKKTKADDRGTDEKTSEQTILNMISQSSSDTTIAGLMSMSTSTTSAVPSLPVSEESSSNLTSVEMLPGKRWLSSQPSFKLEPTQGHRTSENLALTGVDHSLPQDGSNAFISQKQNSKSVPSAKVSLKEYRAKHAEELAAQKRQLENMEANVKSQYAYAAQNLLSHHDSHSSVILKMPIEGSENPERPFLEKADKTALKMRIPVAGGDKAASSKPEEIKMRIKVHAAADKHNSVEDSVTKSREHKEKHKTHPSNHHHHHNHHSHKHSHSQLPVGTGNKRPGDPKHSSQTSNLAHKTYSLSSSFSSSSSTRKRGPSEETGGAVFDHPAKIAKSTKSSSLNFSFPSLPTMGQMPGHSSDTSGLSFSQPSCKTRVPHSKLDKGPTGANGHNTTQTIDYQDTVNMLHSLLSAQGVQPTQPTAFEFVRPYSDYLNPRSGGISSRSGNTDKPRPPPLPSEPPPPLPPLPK
Chain of CDK9/cyclin T1 (P50750 whole entry): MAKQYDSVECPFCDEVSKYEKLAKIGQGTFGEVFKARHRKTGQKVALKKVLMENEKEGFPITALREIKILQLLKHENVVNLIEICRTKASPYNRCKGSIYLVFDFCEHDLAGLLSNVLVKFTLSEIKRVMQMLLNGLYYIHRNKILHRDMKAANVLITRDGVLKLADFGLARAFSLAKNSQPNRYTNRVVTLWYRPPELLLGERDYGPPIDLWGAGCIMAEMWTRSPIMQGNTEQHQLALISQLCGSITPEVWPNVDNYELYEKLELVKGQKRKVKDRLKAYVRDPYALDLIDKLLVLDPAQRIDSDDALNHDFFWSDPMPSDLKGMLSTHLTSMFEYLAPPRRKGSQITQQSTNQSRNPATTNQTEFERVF

[4] = molecular target: Cyclin-dependent kinase 7/ cyclin H (Homo sapiens) (UniProt P51946+P50613); experiment: Inhibition of CDK7/cyclin-H in human HCT116 cells assessed as RNAPII CTD phosphorylation at Ser-5 at 5 to 50 uM after 24 hrs by Western blotting analysis; assay type: cell-based; conditions: HCT-116
Summary of the method: (§3)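 HCT-116 cells cultured with 5, 25 or 50 µM for 24 h. Lysates analysed by western blot, with β-actin as internal control.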

HCT-116 [5] = experiment: Induction of apoptosis in human HCT116 cells assessed as increase of caspase-3/7 activity at GI50 after 24 hrs; assay type: functional, cell-based
[6] = molecular target: CDK9/cyclin T1 (Homo sapiens) (UniProt O60563+P50750); experiment: Inhibition of CDK9/cyclin-T1 in human HCT116 cells assessed as RNAPII CTD phosphorylation at Ser-2 at 5 to 50 uM after 24 hrs by Western blotting analysis; assay type: cell-based; conditions: HCT-116; summary of the method: as §3
HCT-116 [7] = experiment: Cell cycle arrest in human HCT116 cells at 5 times GI50 after 24 hrs by propidium iodide staining based flow cytometry; assay type: functional
Summary of the method: (§4)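 HCT-116 cells treated for 24 h at GI50, 5 × GI50 or 10 × GI50 multiples. Cells fixed and stained with propidium iodide, then DNA content read by flow cytometry. Pre-G1 fraction taken as the dead-cell population.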

HCT-116 [8] = experiment: Induction of apoptosis in human HCT116 cells assessed as induction of PARP cleavage at 5 to 50 uM after 24 hrs Western blot analysis; assay type: functional, cell-based; summary of the method: as §3
HCT-116 [9] = experiment: Induction of apoptosis in human HCT116 cells assessed as down-regulation of Mcl-1 level at 5 to 50 uM after 24 hrs Western blot analysis; assay type: functional, cell-based; summary of the method: as §3
HCT-116 [10] = experiment: Induction of apoptosis in human HCT116 cells assessed as increase of caspase-3/7 activity at 5 to 10 times GI50 after 24 hrs; assay type: functional, cell-based
HCT-116 [11] = experiment: Cell cycle arrest in human HCT116 cells assessed as accumulation at pre-G1 phase at 10 times GI50 after 24 hrs by propidium iodide staining based flow cytometry; assay type: functional; summary of the method: as §4
HCT-116 [12] = experiment: Cell cycle arrest in human HCT116 cells at GI50 after 24 hrs by propidium iodide staining based flow cytometry; assay type: functional; summary of the method: as §4
[13] = Selectivity ratio of Ki for CDK1/cyclin B to Ki for CDK9/cyclin-T1
Summary of the method: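 Ratio of apparent Ki values for CDK1/cyclin B and CDK9/cyclin-T1. Each Ki comes from a radiometric assay, converted from 10-point-curve IC50 using Km(ATP), mean of two replicates.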

GI50 (HCT-116 [1]) [µM] | GI50 (MCF7) [µM] | Structure (SMILES) | also measured
0.59 | 1.87 | NS(=O)(=O)c1ccc(Nc2nccc(-n3ncc4ccccc43)n2)cc1 | Ki [2]: 0.328 µM; Ki [3]: 0.028 µM; Ki (CDK9/cyclin T1): 0.091 µM
9.01 | 7.26 | CCn1nc(-c2ccnc(Nc3cccc(S(N)(=O)=O)c3)n2)c2ccccc21 | Ki [2]: > 5 µM; Ki [3]: 0.471 µM; Ki (CDK9/cyclin T1): 0.154 µM
6.34 | 0.88 | CCc1nn(-c2ccnc(Nc3ccc(S(N)(=O)=O)cc3)n2)c2ncccc12 | –
2.05 | 2.28 | CCn1nc(-c2ccnc(Nc3ccc(S(N)(=O)=O)cc3)n2)c2ccccc21 | Ki [2]: > 5 µM; Ki [3]: 0.055 µM; Ki (CDK9/cyclin T1): 0.253 µM
36.6 | 33.5 | CCn1nc(-c2ccnc(Nc3cccc(O)c3)n2)c2ccccc21 | –
6.74 | 0.59 | CCCn1nc(-c2ccnc(Nc3ccc(S(N)(=O)=O)cc3)n2)c2ccccc21 | Ki [2]: > 5 µM; Ki [3]: 0.127 µM; Ki (CDK9/cyclin T1): 0.176 µM
5.45 | 3.34 | CCCn1nc(-c2ccnc(Nc3ccc(O)cc3)n2)c2ccccc21 | –
8.04 | 7.02 | NS(=O)(=O)c1ccc(Nc2nccc(-n3ncc4cccnc43)n2)cc1 | –
77.7 | 78.7 | Brc1cccc(Nc2nc3ncccc3n2Cc2ccccc2)c1 | –
87.3 | 59.1 | COc1ccc(Nc2nc3ncccc3n2Cc2ccccc2)cc1 | –
14.6 | 6.93 | NS(=O)(=O)c1cccc(Nc2nccc(-n3ncc4cccnc43)n2)c1 | –
5.29 | 5.78 | CCn1nc(-c2ccnc(Nc3ccc(O)cc3)n2)c2ccccc21 | –
17.2 | 28.2 | Cn1nc(-c2ccnc(Nc3cccc(O)c3)n2)c2ccccc21 | –
0.75 | 5.56 | NS(=O)(=O)c1cccc(Nc2nccc(-n3ncc4ccccc43)n2)c1 | inhibition [4]: inactive; Ki [2]: > 5 µM; Activity (HCT-116 [5]): Active; inhibition [6]: Active; Activity (HCT-116 [7]): inactive; Ki [3]: 0.053 µM; Activity (HCT-116 [8]): Active; Activity (HCT-116 [9]): Active; Ki (CDK9/cyclin T1): 0.017 µM; Activity (HCT-116 [10]): Active; Activity (HCT-116 [11]): Active; Activity (HCT-116 [12]): inactive
8.84 | 8.64 | Cc1nn(-c2ccnc(Nc3ccc(S(N)(=O)=O)cc3)n2)c2ncccc12 | –
9.42 | 9.15 | Cc1cccc(Nc2nccc(-c3nn(C)c4ccccc34)n2)c1 | –
5.13 | 2.63 | NS(=O)(=O)c1ccc(Nc2nccc(-c3nn(Cc4cccnc4)c4ccccc34)n2)cc1 | Ki [2]: > 5 µM; Ki [3]: 0.287 µM; Ki (CDK9/cyclin T1): 0.207 µM
40.4 | 27.8 | Cc1ccc(Nc2nc3ncccc3n2Cc2ccccc2)cc1[N+](=O)[O-] | –
7.95 | 4.26 | CCCn1nc(-c2ccnc(Nc3cccc(S(N)(=O)=O)c3)n2)c2ccccc21 | Ki [2]: > 5 µM; Ki [3]: 0.945 µM; Ki (CDK9/cyclin T1): 0.285 µM

GI50 (HCT-116 [1]) [µM] | GI50 (MCF7) [µM] | Structure (SMILES) | also measured
41.7 | 24.2 | O=[N+]([O-])c1cccc(Nc2nc3ncccc3n2Cc2ccccc2)c1 | –
8.43 | 8.91 | Cn1nc(-c2ccnc(Nc3ccc(O)cc3)n2)c2ccccc21 | –
0.49 | 0.58 | Cn1nc(-c2ccnc(Nc3cccc([N+](=O)[O-])c3)n2)c2ccccc21 | –
2.82 | 2.31 | CCn1nc(-c2ccnc(Nc3cccc([N+](=O)[O-])c3)n2)c2ccccc21 | –
2.28 | 0.94 | Cn1nc(-c2ccnc(Nc3ccc(S(N)(=O)=O)cc3)n2)c2ccccc21 | Ki [2]: > 5 µM; Ki [3]: 0.096 µM; Ki (CDK9/cyclin T1): 0.14 µM
60.2 | 51.8 | c1ccc(Cn2c(Nc3ccccc3)nc3cccnc32)cc1 | –
8.73 | 7.83 | Cn1nc(-c2ccnc(Nc3ccc(Cl)cc3)n2)c2ccccc21 | –
64.7 | 52.5 | c1ccc(Cn2c(Nc3ccccc3)nc3ncccc32)cc1 | –
8.22 | 11.8 | Cn1nc(-c2ccnc(Nc3ccc([N+](=O)[O-])cc3)n2)c2ccccc21 | –
72.6 | 52.5 | Oc1ccc(Nc2nc3ncccc3n2Cc2ccccc2)cc1 | –
6.4 | 5.97 | Cn1nc(-c2ccnc(Nc3cccc(Cl)c3)n2)c2ccccc21 | –
24.8 | 19.9 | Cc1nn(-c2ccnc(Nc3cccc(S(N)(=O)=O)c3)n2)c2ncccc12 | –
8.28 | 5.27 | NS(=O)(=O)c1cccc(Nc2nccc(-c3nn(Cc4cccnc4)c4ccccc34)n2)c1 | Ki [2]: > 5 µM; Ki [3]: 4.53 µM; Ki (CDK9/cyclin T1): 0.314 µM; Ratio Ki [13]: 14
59.5 | 48 | Clc1ccc(Nc2nc3ncccc3n2Cc2ccccc2)cc1 | –
36.3 | 43.5 | Clc1cccc(Nc2nc3ncccc3n2Cc2ccccc2)c1 | –
8.64 | 6.1 | Cc1ccc(Nc2nccc(-c3nn(C)c4ccccc34)n2)cc1 | –
4.06 | 24 | CCn1nc(-c2ccnc(Nc3ccc([N+](=O)[O-])cc3)n2)c2ccccc21 | –
1.98 | 2.27 | Cn1nc(-c2ccnc(Nc3cccc(S(N)(=O)=O)c3)n2)c2ccccc21 | Ki [2]: > 5 µM; Ki [3]: 0.061 µM; Ki (CDK9/cyclin T1): 0.098 µM
65.1 | 73.2 | CCc1nn(-c2ccnc(Nc3cccc(S(N)(=O)=O)c3)n2)c2ncccc12 | –
